# Bioassay records (PubChem BioAssay)
# RGS8-Gao: RGS8-Galphao binding modulators, primary screen, biochemical, multiplexed bead flow cytometry | response (percent of control binding), % at 10 µM | hit rate 0.34% among 220,000 | Guanine nucleotide-binding protein G(o) subunit alpha (Homo sapiens), P09471 | AID 1423, 2008 | actives lie on both sides; in the data active means response below about 60% or above about 140%; inactive means in between;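 further: Galphao activated as the GDP aluminium fluoride complex binding bead-coupled RGS8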
# Target sequence (P09471 whole entry, looked up): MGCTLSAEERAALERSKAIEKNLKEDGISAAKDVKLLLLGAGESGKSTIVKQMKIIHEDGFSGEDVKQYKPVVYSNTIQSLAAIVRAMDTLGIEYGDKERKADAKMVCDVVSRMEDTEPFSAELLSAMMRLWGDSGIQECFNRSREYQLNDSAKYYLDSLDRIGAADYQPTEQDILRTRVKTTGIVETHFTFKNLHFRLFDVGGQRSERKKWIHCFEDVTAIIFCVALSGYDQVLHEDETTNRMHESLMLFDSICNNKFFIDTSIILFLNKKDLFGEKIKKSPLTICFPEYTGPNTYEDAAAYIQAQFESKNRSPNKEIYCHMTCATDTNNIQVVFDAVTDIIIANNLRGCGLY
# RGS4-Gao reg: modulators of RGS4 binding to Galphao, primary screen, biochemical, multiplexed bead flow cytometry | Guanine nucleotide-binding protein G(o) subunit alpha (Homo sapiens), P09471 | binding response (% of control), % at 10 µM | actives lie on both sides | hit rate 0.33% among 220,000; in the data active means binding response below about 49% or above about 150%; inactive means in between;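 further: fluorescent Galphao activated with aluminum fluoride binding bead-coupled RGS4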
# RGS7-Gao reg: RGS7-Galphao binding modulators, primary screen, biochemical, multiplexed bead flow cytometry. hit rate 0.35% among 220,000. actives lie on both sides. Guanine nucleotide-binding protein G(o) subunit alpha (Homo sapiens), P09471. binding response (% of control), % at 10 µM; in the data active means binding response below about 49% or above about 150%; inconclusive means no clear call, values can overlap the other calls; inactive means in between;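 further: fluorescent Galphao held in activated GDP-AlF4 state binding bead-coupled RGS7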
# RGS16-Gao HTS: modulators of RGS16 binding to Galphao, primary screen, biochemical, human proteins, multiplexed bead flow cytometry | binding response (% of control), % at 10 µM | bead-based flow cytometry RGS16-Galphao binding, fluorescence; actives lie on both sides | Regulator of G-protein signaling 16 (Homo sapiens) + Guanine nucleotide-binding protein … | hit rate 0.38% among 220,000 | AID 1441, 2008;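 further: Galphao activated by GDP with aluminum fluoride before binding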
# Calb biofilm kill: clotrimazole potentiators killing C. albicans biofilm, primary screen, 4-compound mixtures; C. albicans biofilm persisters + clotrimazole, fluorescence viability; primary screen in compound mixtures of four per well; inhibition, % at 7.6 µM; hit rate 0.02% among 120,000;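 active means inhibition above 30.3% in the primary screen of four-compound pools, then above 30% when the compound was retested; inconclusive means passed the primary limit but could not be retested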;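 further: compounds exposed to preformed 24 h biofilms for 48 h; 0% = untreated biofilm control and 100% = clotrimazole plus chlorhexidine kill blank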
#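 Test system: C. albicans biofilms. Buffer or medium: RPMI/MOPS medium, pH 7.0. Timing: 48 h compound exposure at 37 °C. Technique: Alamar Blue fluorescence. Evaluation: percent inhibition of biofilm viability.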
# RGS-Gao: modulators of RGS–Galpha-o binding, primary screen, biochemical, multiplexed beads, flow cytometry, RGS4/7/8/16/19. shares compounds with RGS16-Gao HTS. multiplexed bead flow cytometry. RGS4–Galpha-o binding response, % at 10 µM. hit rate 99% among 1,600. AID 1504, 2009;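 further: fluorescently labeled Galpha-o bound to GDP with aluminium fluoride binding biotinylated RGS beads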
# Avidin counter: disruption of biotin probe capture by avidin, counter-screen for RGS protein interaction modulators, biochemical, flow cytometry, bead-based. inhibition, % at 10 µM. streptavidin beads, fluorescein-biotin binding. 1,700 tested, under 10 active. shares compounds with RGS16-Gao HTS;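 active means inhibition above 50%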;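 further: median green fluorescence of gated singlet beads compared with DMSO control wells; 0% = DMSO wells and 100% = complete loss of bead fluorescence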
# RGS8-Gao single: RGS8-Galphao binding modulators, confirmation, biochemical, multiplexed bead flow cytometry, single concentration; hit rate 3% among 1,700; shares compounds with RGS16-Gao HTS; binding response (% of control), % at 10 µM; bead-based flow cytometry RGS8-Galphao binding, fluorescence; actives lie on both sides; in the data active means binding response below about 72% or above about 130%; inactive means in between;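 further: Galphao activated as GDP AlF4 complex before binding bead RGS8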
# RGS7-Gao single: RGS7-Galphao binding modulators, confirmation, biochemical, multiplexed bead flow cytometry, single concentration; shares compounds with RGS16-Gao HTS; bead-based flow cytometry RGS7-Galphao binding; actives lie on both sides; response (percent of control binding), % at 10 µM; hit rate 7.8% among 1,700; AID 1837, 2009; in the data active means response below about 75% or above about 130%; inactive means in between;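 further: fluorescent Galphao activated with GDP and aluminum fluoride binding bead-coupled RGS7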
# RGS16-Gao conf: modulators of RGS16-Galphao protein binding, confirmation, biochemical, single concentration, multiplexed bead flow cytometry. bead-based flow cytometry; actives lie on both sides. shares compounds with RGS16-Gao HTS. response (% of control binding), % at 10 µM. hit rate 4% among 1,700; in the data active means response below about 74% or above about 130%; inactive means in between;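 further: Galphao activated as the GDP aluminium fluoride complex binding bead-coupled RGS16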
# RGS4-Gao confirm: modulators of RGS4-Galphao protein binding, confirmation, biochemical, single concentration, multiplexed bead flow cytometry; binding response (% of control), % at 10 µM; hit rate 4% among 1,700; actives lie on both sides; shares compounds with RGS16-Gao HTS; in the data active means binding response below about 74% or above about 130%; inactive means in between
# RGS19-Gao conf: regulators of RGS19-Galphao binding, confirmation, biochemical, single point, multiplexed bead flow cytometry; shares compounds with RGS16-Gao HTS; bead-based flow cytometry RGS19-Galphao binding; actives lie on both sides; response (percent of control binding), % at 10 µM; hit rate 5% among 1,700; AID 1841, 2009; in the data active means response below about 50% or above about 160%; inactive means in between;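 further: 100% = no compound control and 0% = blank background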
# Target sequence (P09471 whole entry, looked up): as above
# Target sequence (P49795 whole entry, looked up): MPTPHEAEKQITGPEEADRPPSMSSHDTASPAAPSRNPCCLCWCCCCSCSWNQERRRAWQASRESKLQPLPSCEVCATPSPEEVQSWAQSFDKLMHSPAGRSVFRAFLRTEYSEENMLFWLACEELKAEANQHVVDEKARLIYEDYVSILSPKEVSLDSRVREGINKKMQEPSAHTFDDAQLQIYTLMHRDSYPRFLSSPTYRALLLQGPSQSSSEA
# * marks the source's active call; other numbers are inactive results; ? = inconclusive; nt = not tested or not shown; [ ] = remark or other dose. An excerpt weighted towards active compounds, which were near 0.74% of everything screened. Unless noted, how the calls were made is not given here.
SMILES,RGS8-Gao,RGS4-Gao reg,RGS7-Gao reg,RGS16-Gao HTS,Calb biofilm kill,Avidin counter,RGS8-Gao single,RGS7-Gao single,RGS16-Gao conf,RGS4-Gao confirm,RGS19-Gao conf,others
NC(=O)C1CCN(C(=O)Nc2csc3ccccc23)CC1,75,93,?,98,21,1,100,101,101,103,115,
Cc1nc(N2CCCCC2)c(C#N)c(C)c1[N+](=O)[O-],105,156*[activator],148,133,2,0,102,97,101,96,103,
COc1ccc(Nc2nc3[nH]c(=O)cc(O)c3s2)cc1,16*,23*,21*,12*,12,-1,99,87,95,94,70,
CN(C)c1cccc(/C=C(\C#N)c2ccccc2)c1,81,58,?,68,17,nt,nt,nt,nt,nt,nt,
CCn1nc(C)c(CNC(=O)Nc2ccccc2C(=O)OC)c1C,105,93,108,99,16,nt,nt,nt,nt,nt,nt,
O=C(Nc1ccc2c(c1)OCO2)C1CCN(Cc2cnn(-c3ccccc3)c2-n2cccc2)CC1,56*,79,37*,134,nt,0,98,97,98,97,96,RGS-Gao=79*
Cc1cccc(C)c1-n1cccc1/C=C1/C(=N)N2C(=NC1=O)SN=C2S(C)(=O)=O,104,104,103,99,20,nt,nt,nt,nt,nt,nt,
Cc1ccc2[nH]c3c(c2c1)CC/C(=C/c1ccccc1)C3=O,96,113,214*[activator],129,nt,4,94,94,93,97,97,RGS-Gao=113*
Cc1ccc(NC(=O)CSCC#N)cc1,93,90,91,93,nt,nt,nt,nt,nt,nt,nt,
O=C(C1CCC(CNS(=O)(=O)c2cccs2)CC1)N1CCCCC1 (stereo not drawn),93,93,95,55,nt,nt,nt,nt,nt,nt,nt,
OCCC1CN(Cc2ccc(Oc3ncccn3)cc2)CCN1C1CCCCC1 (stereo not drawn),48*,147,?,88,23,-1,102,100,102,100,97,RGS-Gao=147*
Cc1ccc(C)n1-c1cccc(C(=O)O)c1,49*,84,22*,91,nt,nt,nt,nt,nt,nt,nt,RGS-Gao=84*
CCOC1CC(C)(C)NC(=S)N1 (stereo not drawn),100,107,103,108,15,nt,nt,nt,nt,nt,nt,
O=C(CCC1CCCCC1)Nc1cccnc1,nt,nt,nt,nt,nt,2,102,100,100,101,100,
COc1ccc(NC(=O)c2ccc(COCC(F)(F)C(F)F)cc2)cc1,68,78,93,25*,14,0,104,103,104,102,118,RGS-Gao=78*
CC1(C)CC(=O)C2=C(C1)NC(=S)C(C#N)C21CCCCC1 (stereo not drawn),91,101,?,93,17,nt,nt,nt,nt,nt,nt,
CCOC(=O)CC(=O)CSCC(=O)Nc1ccc(C)cc1,57*,47*,43*,36,nt,0,105,107,105,106,102,
COc1nc(-c2ccccc2)cc(-c2ccccc2)n1,98,133,207*[activator],107,nt,0,104,107,105,104,112,RGS-Gao=133*
Oc1[nH]c2ccccc2c1N=Nc1ccccc1,101,100,?,104,14,nt,nt,nt,nt,nt,nt,
Cc1ccc(-n2nnnc2C(=Cc2ccc(N(C)C)cc2)c2nnnn2-c2ccc(C)cc2)cc1,14*,23*,18*,11*,nt,1,113,100,118,102,91,
C/C(=N/NC(=O)Cc1cccn1C)c1ccccc1,47*,71,46*,49,nt,0,101,94,102,100,92,RGS-Gao=71*
CC(=C/c1ccco1)/C=N/NC(=O)c1nnn(-c2nonc2N)c1CN(C)C,102,102,101,106,13,nt,nt,nt,nt,nt,nt,
Cn1c(NCc2cc(Br)ccc2O)nc2ccccc21,141*[activator],119,116,291,nt,-2,95,72*,85,85,80,RGS-Gao=119*
CC(C)(C)NC(=O)C1Cc2ccccc2CN1 (stereo not drawn),98,98,102,97,9,nt,nt,nt,nt,nt,nt,
CC(C)OCC(O)CS(=O)(=O)Cc1ccccc1 (stereo not drawn),73,68,79,-90*,nt,1,99,103,102,102,90,RGS-Gao=68*
SMILES,RGS8-Gao,RGS4-Gao reg,RGS7-Gao reg,RGS16-Gao HTS,Calb biofilm kill,Avidin counter,RGS8-Gao single,RGS7-Gao single,RGS16-Gao conf,RGS4-Gao confirm,RGS19-Gao conf,others
CC(=O)N1C(Nc2ccc(Cl)cc2)CCN1c1ccccc1 (stereo not drawn),nt,nt,nt,nt,nt,-1,102,98,98,101,88,
CSc1ccc(CN(C)Cc2nc3ccccc3c(=O)[nH]2)cc1,104,108,?,102,1,nt,nt,nt,nt,nt,nt,
C#CCNC(=O)C1=C[C@@H](C2CC2)[C@H](CCCO)[C@@H](OCC)O1,8.9*,4.8*,-5.5*,0.9*,11,-2,103,104,100,103,94,
Cc1ccc(C)c(NC(=S)c2ccc3ccccc3n2)c1,15*,19*,8.0*,2.2*,18,0,100,82,96,86,80,
COc1ccc(Oc2ccccc2/C=C/C(=O)O)cc1,100,98,98,101,nt,nt,nt,nt,nt,nt,nt,
O/N=C/c1ccc(OCc2ccccc2)c(Cl)c1,82,88,92,51,-14,nt,nt,nt,nt,nt,nt,
CCCOC(=S)NC(=O)c1sc2ccccc2c1Cl,nt,nt,nt,nt,nt,0,103,105,103,105,99,
